Assays:
[1] = test system: P388; assay: Mean survival time of treated animals compared with those of control animals expressed as percentage. T/C was determined against murine leukemia P388 implanted mouse at the dose of 140 umol/kg; assay type: functional
Summary of the method: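 BDF1 mice (six per group) inoculated ip with 10^6 P388 leukemia cells on day 0; Pt compounds given ip on days 1, 5 and 9 in 1% Tween-20/saline (1:9), five doses over a 16-fold range including the maximum tolerated dose. Untreated/vehicle negative controls; 5-fluorouracil (50 mg/kg) positive control. Animals observed 30–60 days; %T/C = mean survival time treated vs control.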

[2] = test system: L1210; assay: Compound was evaluated in vitro for its inhibitory activity against L1210 leukemia cell line using Coulter counter assay; assay type: functional; conditions: Mus musculus
Summary of the method: (§1)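 Log-phase murine L1210 or cisplatin-resistant L1210/DDP cells, drug in ethanol, ethanol/DMSO or DMF (final solvent ≤1.0%) with vehicle-only controls. Exposure was continuous for 48 h, or 2 h followed by 46 h growth. Cells were counted on a Coulter counter. ID50 (μM) was read from the percentage growth versus dose curve; single determinations, ranges, or mean ± range of 2–4.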

[3] = test system: P388/DDP; assay: Mean survival time of treated animals compared with those of control animals expressed as percentage T/C was determined against murine leukemia P388/DDP (cisplatin resistant) implanted mouse at the dose of 113 umol/kg; assay type: functional
Summary of the method: (§2)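 Groups of six BDF1 mice were injected ip on day 0 with 10^6 P388, 5 × 10^6 P388/DDP or 10^5 L1210 cells. Pt compounds in 1% Tween-20/saline (1:9) were given ip on days 1, 5 and 9 at five doses spanning a 16-fold range. Controls were untreated or vehicle-only. Mice were observed 30–60 days; %T/C is treated versus control mean survival time.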

[4] = test system: P388; assay: Mean survival time of treated animals compared with those of control animals was determined against murine leukemia P388 implanted mouse at the dose of 113 umol/kg; assay type: functional; summary of the method: as §2
[5] = test system: L1210; assay: Compound was evaluated in vitro for its inhibitory activity against L1210 leukemia cell line using […]; assay type: functional, cell-based; conditions: Mus musculus
Summary of the method: (§3)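 L1210 or L1210/DDP cells were dosed as for counting (48 h continuous, or 2-h pulse then 46 h), with vehicle controls. Growth was read by mitochondrial reduction of tetrazolium (MTT), modified Mosmann method. ID50 (μM) was taken from the percentage growth versus dose curve; single determinations, ranges, or mean ± range of 2–4.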

[6] = test system: L1210; assay: Compound was evaluated in vitro for its inhibitory activity against L1210/DDP leukemia cell line using MTT assay; assay type: functional, cell-based; conditions: Mus musculus; summary of the method: as §3
[7] = test system: L1210; assay: Compound was evaluated in vitro for its inhibitory activity against L1210/DDP leukemia cell line using Coulter counter assay; assay type: functional, cell-based; conditions: Mus musculus; summary of the method: as §1
[8] = test system: L1210; assay: Mean survival time of treated animals compared with those of control animals expressed as percentage T/C was determined against murine leukemia L1210 implanted mouse at the dose of 113 umol/kg; assay type: functional; summary of the method: as §2
[9] = test system: HT-29; assay: Compound was evaluated in vitro for its inhibitory activity againstHT-29 and BE human colon carcinoma cell line using MTT assay; assay type: functional, cell-based
Summary of the method: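 HT-29 and BE colon cells were pre-grown 12 h in EMEM with 1% glutamine and 15% FCS, then exposed to drug or vehicle for 2 days. Cells were released with pronase and growth was read by MTT tetrazolium reduction. ID50 (μM) was taken from the percentage growth versus dose curve.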

[10] = test system: HT-29; assay: Compound was evaluated in vitro for its inhibitory activity againstHT-29 and BE human colon carcinoma cell line using Coulter counter assay; assay type: functional, cell-based
Summary of the method: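 HT-29 and BE human colon cells were grown 12 h in EMEM with 1% glutamine and 15% fetal calf serum. Drug or solvent was added (final solvent ≤1.0%) for a further 2 days. Cells were released with pronase and Coulter counted. ID50 (μM) was taken from the percentage growth versus dose curve, with vehicle controls.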

[11] = test system: P388/DDP; assay: Mean survival time of treated animals compared with those of control animals expressed as percentage T/C was determined against murine leukemia P388/DDP (cisplatin resistant) implanted mouse at the dose of 20 umol/kg; assay type: functional; summary of the method: as §2
[12] = test system: P388; assay: Mean survival time of treated animals compared with those of control animals expressed as percentage. T/C was determined against murine leukemia P388 implanted mouse at the dose of 20 umol/kg; assay type: functional; summary of the method: as §2

Compound | T/C [1] | IC50 ([2]; read-out: ID50 (the source's name)) | T/C [3] | T/C [4] | ID50 [5] | ID50 [6] | ID50 [7] | T/C [8] | ID50 [9] | ID50 [2] | ID50 [10] | T/C [11] | T/C [12]
Fc1cc(F)c(F)c(NCCNc2c(F)c(F)cc(F)c2F)c1F | 108% | 37000 nM | – | – | – | – | – | – | – | – | – | – | –
1-[2-(1-pyridiniumyl)-1,3-di(2,3,5,6-tetrafluorophenyl)tetrahydro-1H-2-imidazolyl]pyridinium (platinumcomplex) | – | – | 115% | 206% | 1600 nM | 1400 nM | 1000 nM | 172% | 1100 nM | 1200 nM | 1000 nM | – | –
CISPLATIN | – | – | – | – | 1100 nM | 20300 nM | 6700 nM | – | – | 600 nM | 700 nM | 122% | 248%
